Reference: ChEMBL document CHEMBL3399918, “In vitro radical scavenging and cytotoxic activities of novel hybrid selenocarbamates” (Bioorg Med Chem, 2015)

Experiments:
MCF7 = assay: Cytotoxicity against human MCF7 cells after 72 hrs by MTT assay; assay type: functional; conditions: MCF7, 72 h; for CC50: read-out: LC50 (the source's name)
In short: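 MCF-7 cells grown in EMEM with 10% foetal calf serum, 2 mM L-glutamine, 100 units/mL penicillin, 100 µg/mL streptomycin. Exposed to five concentrations between 0.01 and 100 μM for 72 h, 37 °C, humidified 5% CO2; MTT read-out. GI50, TGI, LC50 relative to untreated controls; ≥3 independent experiments in quadruplicate.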

HT-29 = assay: Cytotoxicity against human HT-29 cells after 72 hrs by MTT assay; assay type: functional; conditions: HT-29, 72 h
In short: (§1)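 CCRF-CEM, HT-29, PC-3 and HTB-54 cells grown in RPMI 1640 with 10% foetal calf serum, 2 mM L-glutamine, penicillin/streptomycin, 10 mM HEPES (pH 7.4). Five concentrations, 0.01–100 μM, 72 h at 37 °C, 5% CO2; MTT read-out. GI50, TGI and LC50 versus untreated controls; at least 3 independent experiments in quadruplicate.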

CCRF-CEM = assay: Cytotoxicity against human CCRF-CEM cells after 72 hrs by MTT assay; assay type: functional; in short: as §1
[1] = Cytotoxicity against human PC3 cells after 72 hrs by MTT assay; assay type: functional; conditions: PC-3, 72 h; in short: as §1
[2] = Cytotoxicity against human HTB-54 cells after 72 hrs by MTT assay; assay type: functional; conditions: HTB-54, 72 h; for CC50: read-out: LC50 (the source's name); in short: as §1
[3] = Cytotoxicity against human 184B5 cells after 72 hrs by MTT assay; assay type: cell-based; conditions: for GI50 at 72 h: 184B5 cells; for LC50 / TGI: 184b5, 72 h
In short: (§2)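 Non-malignant lines: 184B5 (normal breast) in Hams F-12/DMEM (50:50) with published supplements; BEAS-2B (bronchial epithelium) in Hams F-12/DMEM (50:50) with 10% foetal calf serum, 2 mM L-glutamine, penicillin/streptomycin. Compounds at five concentrations, 0.01–100 μM, 72 h, 37 °C, 5% CO2; MTT read-out. GI50, TGI, LC50 relative to untreated controls; ≥3 independent experiments in quadruplicate.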

[4] = Cytotoxicity against human BEAS2B cells after 72 hrs by MTT assay; assay type: cell-based, BEAS-2B; conditions: for GI50 at 72 h: BEAS2B cells; for LC50 / TGI: beas-2b, 72 h; in short: as §2
[5] = Antioxidant activity assessed as ABTS radical scavenging activity by measuring Trolox equivalent antioxidant capacity after 6 mins; assay type: physicochemical; conditions: 0.1 h
In short: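 ABTS dissolved in deionized water at 1 mg/mL, oxidised to radical cation with potassium persulfate (2.45 mM final), kept overnight at room temperature in dark, then diluted with 50% ethanol to A741 = 0.700 ± 0.02. Compound (1 mg/mL ethanol stock) added 1:10 (0.1 mg/mL); A741 decrease read after 6 min against 50% ethanol blank. Trolox positive control; quadruplicate; TEAC from calibration curve.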

SMILES | GI50 (MCF7) [µM] | TGI (MCF7) [µM] | CC50 (MCF7) [µM] | GI50 (HT-29) [µM] | LC50 (HT-29) [µM] | TGI (HT-29) [µM] | GI50 (CCRF-CEM) [µM] | LC50 (CCRF-CEM) [µM] | TGI (CCRF-CEM) [µM] | GI50 [1] [µM] | LC50 (concentration causing 50% net cell kill) [1] [µM] | TGI [1] [µM] | GI50 [2] [µM] | TGI [2] [µM] | CC50 [2] [µM] | GI50 at 72 h [3] [µM] | LC50 [3] [µM] | TGI [3] [µM] | GI50 at 72 h [4] [µM] | LC50 [4] [µM] | other results
O=C(Nc1ccc([Se][Se]c2ccc(NC(=O)Oc3ccc(Cl)cc3)cc2)cc1)Oc1ccc(Cl)cc1 | 12.4 | 46 | 79.6 | 9.9 | 76.9 | 43.4 | 10.8 | 76 | 43.4 | 1 | 82.6 | 28.1 | 28.6 | 60.8 | 93 | 2.5 | 52.6 | 8.9 | 0.1 | 64.7 | TGI [4]: 26.6 µM
O=C(Nc1ccc([Se][Se]c2ccc(NC(=O)OCc3ccc([N+](=O)[O-])cc3)cc2)cc1)OCc1ccc([N+](=O)[O-])cc1 | 20.6 | 52.8 | 85 | 16.7 | 75.9 | 46.3 | 8.6 | 68.1 | 36.5 | 6.4 | 69.2 | 27.1 | 31.8 | 55.6 | 79.4 | 6 | 56.5 | 13.8 | 6.3 | 61.6 | TGI [4]: 22.5 µM
O=C(Nc1ccc([Se][Se]c2ccc(NC(=O)OCC3c4ccccc4-c4ccccc43)cc2)cc1)OCC1c2ccccc2-c2ccccc21 | 22.6 | 52.9 | 83.3 | 17.8 | 80.3 | 49 | 14.9 | 71.4 | 43.2 | 9.2 | 70.3 | 38.8 | 36.8 | 60.5 | 84.3 | 6.5 | 59.4 | 19.7 | 7.1 | 64.1 | TGI [4]: 27.9 µM; Activity [5]: 0.93 µg/µL
COc1ccc(OC(=O)Nc2ccc([Se]C#N)cc2)cc1 | 22.4 | 48.2 | 74.1 | 13.6 | 69.6 | 41.5 | 13 | 70 | 41.5 | 7.5 | 71.6 | 44.6 | 23.7 | 48.5 | 73.3 | 4.5 | 59.6 | 19.2 | 25.2 | 71.6 | TGI [4]: 48.4 µM; Activity [5]: 2.58 µg/µL
Cc1ccc(OC(=O)Nc2ccc([Se]C#N)cc2)cc1 | 9.9 | 39.9 | 69.8 | 8.8 | 68.7 | 38.8 | 17.4 | 72 | 44.7 | 7.6 | 65.1 | 32.3 | 17.3 | 44.2 | 71.1 | 4.4 | 46.9 | 8.7 | 5.6 | 58.3 | TGI [4]: 15.3 µM
C=CCOC(=O)Nc1ccc([Se]C#N)cc1 | 15 | 43.1 | 71.2 | 24.5 | 72.8 | 48.6 | 9.2 | 68.6 | 38.1 | 17.6 | 71.8 | 44.7 | 27 | 50.1 | 73.3 | 5 | 53.8 | 9.8 | 21.4 | 73.5 | TGI [4]: 47.4 µM
COc1cc([C@@H]2c3cc4c(cc3[C@@H](O[C@@H]3O[C@@H]5CO[C@@H](C)O[C@H]5[C@H](O)[C@H]3O)[C@H]3COC(=O)[C@H]23)OCO4)cc(OC)c1O [ETOPOSIDE] | 19.9 | > 100 | > 100 | 31.6 | – | > 100 | 1.6 | – | 50.5 | 0.6 | – | 4 | – | – | – | – | – | – | – | – | –
N#C[Se]c1ccc(NC(=O)OCC2=Cc3ccccc3S2(=O)=O)cc1 | 8.3 | 34.9 | 66.1 | 26.1 | 74.3 | 50.2 | 3.3 | 8.9 | 6.1 | 6.3 | 59.8 | 21.3 | 6.8 | 26.9 | 62.7 | 5.3 | 59.7 | 19.2 | 7.7 | 64.3 | TGI [4]: 29 µM; Activity [5]: 1.92 µg/µL
CCCOC(=O)Nc1ccc([Se]C#N)cc1 | 8 | 34.4 | 67.5 | 28.4 | 75.4 | 51.9 | 9.3 | 68.8 | 38.4 | 21.1 | 73.8 | 47.4 | 28.9 | 51.9 | 74.9 | 3.7 | 50.9 | 9.1 | 19.2 | 73.5 | TGI [4]: 46.3 µM; Activity [5]: 6.27 µg/µL
N#C[Se]c1ccc(NC(=O)OCc2ccc([N+](=O)[O-])cc2)cc1 | 11.8 | 40.7 | 69.5 | 22.4 | 71.9 | 47.1 | 9.3 | 68.8 | 38.3 | 9 | 67.6 | 36.5 | 22.9 | 47.6 | 72.4 | 6 | 58.5 | 18 | 7.7 | 65.8 | TGI [4]: 32.8 µM; Activity [5]: 9.66 µg/µL
O=C(Nc1ccc([Se][Se]c2ccc(NC(=O)Oc3ccc(F)cc3)cc2)cc1)Oc1ccc(F)cc1 | 8 | 33.7 | 64.3 | 18.5 | 85.3 | 51.9 | 8.7 | 68.8 | 37.6 | 4.9 | 64.5 | 31.3 | 26.7 | 51.8 | 77 | 3.7 | 47.8 | 8.6 | 0.7 | 61.8 | TGI [4]: 23.5 µM
O=C(Nc1ccc([Se][Se]c2ccc(NC(=O)OCC3=Cc4ccccc4S3(=O)=O)cc2)cc1)OCC1=Cc2ccccc2S1(=O)=O | 3.2 | 5.7 | 8.2 | 3 | 7.8 | 5.4 | 2.3 | 7.5 | 4.9 | 3.8 | 7.9 | 5.8 | 4.4 | 6.3 | 8.2 | 2.6 | 7.5 | 5 | 3.5 | 7.9 | TGI [4]: 5.7 µM; Activity [5]: 5.78 µg/µL
